Test results reported in ChEMBL document CHEMBL1142174, “Pyrazinoic acid and its n-propyl ester inhibit fatty acid synthase type I in replicating tubercle bacilli” (2007).
In brackets after ≈: the same amount, converted by molar mass.

What was measured:
[1] = tested on: Mycobacterium tuberculosis; test: Inhibition of fatty acid synthase 1 in Mycobacterium tuberculosis assessed as incorporation of [1-14C]acetate in C16 biosynthesis at 250 ug/ml
How it was run: (§1)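 M. tuberculosis was grown from frozen stock in 7H12 to OD600 0.3–0.4, diluted 10-fold and grown 48–72 h more. 10-ml aliquots (OD600 0.2–0.25) were pelleted and resuspended in fresh drug-containing medium for 12 h. Cells were labelled with [1-14C]acetate (1 μCi/ml) for 6 h. Soluble lipids were extracted and saponified, and 14C-labelled C16 was quantified.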

[2] = tested on: Mycobacterium tuberculosis; test: Antimicrobial activity against Mycobacterium tuberculosis at pH 6 by broth microdilution test; type: functional
[3] = tested on: Mycobacterium tuberculosis; test: Antimicrobial activity against Mycobacterium tuberculosis at pH 6.8 by broth microdilution test; type: functional
How it was run: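 Broth macrodilution MIC with an inoculum of 10^5 CFU/ml. Medium was Middlebrook 7H9 with 10% OADC, 0.2% glycerol and 0.05% Tween 80. Medium pH was set to 6 or 6.8 with 4.25% phosphoric acid or 5% dibasic potassium phosphate.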

[4] = tested on: Mycobacterium tuberculosis; test: Inhibition of fatty acid synthase 1 in Mycobacterium tuberculosis assessed as incorporation of [1-14C]acetate in C16 biosynthesis at 800 ug/ml; how it was run: as §1
[5] = tested on: Mycobacterium tuberculosis; test: Inhibition of fatty acid synthase 1 in Mycobacterium tuberculosis assessed as incorporation of [1-14C]acetate in C16 biosynthesis at 250 ug/ml at pH 5.5; how it was run: as §1
[6] = tested on: Mycobacterium tuberculosis; test: Inhibition of fatty acid synthase 1 in Mycobacterium tuberculosis assessed as incorporation of [1-14C]acetate in C16 biosynthesis at 1250 ug/ml at pH 6.0; how it was run: as §1
[7] = tested on: Mycobacterium tuberculosis; test: Inhibition of fatty acid synthase 1 in Mycobacterium tuberculosis assessed as incorporation of [1-14C]acetate in C16 biosynthesis at 1200 ug/ml at pH 6.0; how it was run: as §1

NC(=O)c1cnc(Cl)cn1
inhibition [1]: 94%

CCCOC(=O)c1cnccn1
MIC [2]: 60 µg/mL (≈ 361 µM)
MIC [3]: 80 µg/mL (≈ 481 µM)
inhibition [4]: 96%

O=C(O)c1cnccn1 [PYRAZINOIC ACID]
MIC [2]: 100 µg/mL (≈ 806 µM)
MIC [3]: 300 µg/mL (≈ 2420 µM)
inhibition [5]: 60%
inhibition [6]: 60%

NC(=O)c1cnccn1
inhibition [7]: 88%
